This is an account of results in ChEMBL document CHEMBL2203109, “3-Phenyl substituted 6,7-dimethoxyisoquinoline derivatives as FtsZ-targeting antibacterial agents” (Bioorg Med Chem, 2012).

Data set [1] deals with HEK293. In words: Cytotoxicity against human HEK293 cells after 4 days by MTT assay. The class given is cell-based. The settings on record: HEK293, 96 h. A digest of the protocol: (§1)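 MTT assay. HEK293 or MDCK cells kept at 37 °C, 5% CO2 in DMEM, seeded at 1500 cells per well. Continuous 4-day exposure to varying drug concentrations in triplicate wells, with a drug-free control. MTT read at end of day 4; IC50 determined.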
For orientation: Tetrazolium assays rely on reduction of a dye to a coloured formazan, in cell work by metabolically active cells.

Data set [2] has as its system Staphylococcus aureus. Kind of data set: Antibacterial activity against log-phase methicillin-resistant Staphylococcus aureus ATCC 33591 assessed as growth inhibition after 24 hrs by broth microdilution method. The class given is functional. The settings on record: ATCC 33591, 24 h. A digest of the protocol: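 CLSI broth microdilution; 10^5 CFU/mL log-phase bacteria in cation-adjusted Mueller-Hinton broth with 2% NaCl, two-fold serial dilutions from 64 to 0.031 μg/mL; aerobic incubation 24 h at 37 °C; growth read as OD600; MIC = lowest concentration giving ≥90% growth inhibition.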
(Dilution methods test growth across graded concentrations, often in twofold steps.)

Data set [3] concerns Enterococcus faecalis. In words: Antibacterial activity against log-phase vancomycin-resistant Enterococcus faecalis ATCC 51575 assessed as growth inhibition after 24 hrs by broth microdilution method. The settings on record: ATCC 51575, 24 h. The class given is functional. A digest of the protocol: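 CLSI broth microdilution in brain–heart infusion broth; log-phase bacteria at 10^5 CFU/mL, two-fold serial dilutions 64 to 0.031 μg/mL; 24 h aerobic incubation at 37 °C; OD600 read-out; MIC taken as lowest concentration inhibiting growth ≥90%.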

A further data set deals with MDCK. In words: Cytotoxicity against dog MDCK cells after 4 days by MTT assay. The class given is cell-based. The settings on record: Canis lupus familiaris, 96 h. A digest of the protocol:
as §1

For data set [4], the system named is Staphylococcus aureus. Kind of data set: Antibacterial activity against log-phase methicillin-sensitive Staphylococcus aureus 8325-4 assessed as growth inhibition after 24 hrs by broth microdilution method. Type of data set: functional. As to conditions: 8325-4, 24 h. A digest of the protocol: (§2)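 CLSI broth microdilution. Log-phase bacteria at 10^5 CFU/mL with two-fold serial dilutions (64 to 0.031 μg/mL). S. aureus tested in cation-adjusted Mueller-Hinton broth; E. faecalis in brain–heart infusion broth. Aerobic incubation 24 h at 37 °C. OD600 read; MIC is the lowest concentration giving ≥90% growth inhibition.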

In data set [5] the test system is Enterococcus faecalis. Kind of data set: Antibacterial activity against log-phase vancomycin-sensitive Enterococcus faecalis ATCC 19433 assessed as growth inhibition after 24 hrs by broth microdilution method. Type of data set: functional. The settings on record: ATCC 19433, 24 h. A digest of the protocol:
as §2

The target in data set [6] is T1, Cell division protein FtsZ (Staphylococcus aureus) (UniProt P0A031).
T1 sequence (whole entry): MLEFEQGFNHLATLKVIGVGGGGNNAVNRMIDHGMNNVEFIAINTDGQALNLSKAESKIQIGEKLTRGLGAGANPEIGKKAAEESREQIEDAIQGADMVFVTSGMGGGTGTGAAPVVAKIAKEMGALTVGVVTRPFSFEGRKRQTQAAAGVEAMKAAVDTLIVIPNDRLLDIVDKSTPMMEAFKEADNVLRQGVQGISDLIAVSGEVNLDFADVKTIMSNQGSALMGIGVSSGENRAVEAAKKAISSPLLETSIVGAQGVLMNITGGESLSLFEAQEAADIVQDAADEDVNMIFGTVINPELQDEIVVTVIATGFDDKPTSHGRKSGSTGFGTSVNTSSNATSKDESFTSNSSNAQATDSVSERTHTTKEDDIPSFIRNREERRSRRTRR
In words: Induction of Staphylococcus aureus FtsZ polymerization at 40 ug/ml measured for 60 mins by microtiter plate-based light scattering assay. A digest of the protocol: (§3)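 Turbidity assay. 10 μM SaFtsZ plus compound (0–40 μg/mL) in 50 mM Tris HCl pH 7.4, 50 mM KCl, 2 mM magnesium acetate, 5 mM CaCl2, pre-equilibrated 10 min at room temperature. Started by adding 1 mM GTP or FtsZ; A340 followed for 60 min at 25 °C. For polymer stability, 1 mM GDP added mid-run.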

Data set [7] deals with T1, Cell division protein FtsZ (Staphylococcus aureus). Kind of data set: Residual Staphylococcus aureus GTPase activity assessed as inorganic phosphate release upon GTP hydrolysis at 40 ug/ml preincubated for 10 mins before substrate addition measured after 2 hrs by malachite green based colorimetric analysis.
Data set [8] addresses T2, Cell division protein FtsZ (Staphylococcus aureus, UniProt P0A031).
T2 sequence (P0A031 whole entry): T1 sequence (whole entry)
Kind of data set: Binding affinity to Staphylococcus aureus FtsZ expressed in Escherichia coli cells assessed as dissociation constant by fluorescence spectroscopy. A digest of the protocol:
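Recombinant SaFtsZ from E. coli titrated stepwise into compound (7 or 10 μM) in 50 mM Tris HCl pH 7.4, 50 mM KCl, 2 mM magnesium acetate. After 3 min equilibration per addition, emission scanned 510–370 nm and buffer-only titration background subtracted. Kd obtained by fitting intensity changes to a 1:1 binding model.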

Data set [9] deals with T1, Cell division protein FtsZ (Staphylococcus aureus). Kind of data set: Induction of Staphylococcus aureus FtsZ polymerization at 40 ug/ml measured for 60 mins by microtiter plate-based light scattering assay in presence of GTP.
The target of data set [10] is Tubulin beta chain (Sus scrofa) (UniProt P02554). In words: Induction of pig MAP-rich beta-tubulin polymerization at 40 ug/ml measured for 60 mins by microtiter plate based light scattering assay. A digest of the protocol:
(§4)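 Porcine tubulin (70% β-tubulin, 30% MAPs) at 2 mg/mL with 1 mM GTP and compound in 80 mM PIPES NaOH pH 7.0, 2 mM MgCl2, 1 mM EGTA. A340 followed continuously at 37 °C for 60 min.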

The target in data set [11] is T1, Cell division protein FtsZ (Staphylococcus aureus). Kind of data set: Induction of Staphylococcus aureus FtsZ polymerization measured for 60 mins by microtiter plate-based light scattering assay. A digest of the protocol:
as §3

The subject of data set [12] is HEK293. In words: Cytotoxicity against human HEK293 cells at 10 uM after 4 days by MTT assay. The class given is cell-based. As to conditions: hek293, 96 h. A digest of the protocol: as §1
Data set [13] deals with Tubulin beta chain (Sus scrofa) (UniProt P02554). Kind of data set: Induction of pig MAP-rich beta-tubulin polymerization at 25 ug/ml measured for 60 mins by microtiter plate based light scattering assay. A digest of the protocol: as §4
The target of data set [14] is T1, Cell division protein FtsZ (Staphylococcus aureus). In words: Induction of Staphylococcus aureus GTPase activity assessed as inorganic phosphate release upon GTP hydrolysis at less than 40 ug/ml preincubated for 10 mins before substrate addition measured after 2 hrs by malachite green based colorimetric analysis. A digest of the protocol: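 S. aureus FtsZ expressed in E. coli, 10 μM, with DMSO or compound (0.1–200 μg/mL) in 50 mM Tris HCl pH 7.4, 50 mM KCl, 2 mM Mg acetate, 5 mM CaCl2; duplicate reactions. After 10 min room-temperature pre-equilibration, 250 μM GTP added, 2 h at 37 °C. Pi by malachite green, A620, phosphate standard curve; expressed as percent of vehicle.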

The target of data set [15] is Tubulin beta chain (Sus scrofa) (UniProt P02554). As to conditions: 10 ug/ml.

Values after ≈ are worked out from the molar mass of the structure shown. Active and inactive are the calls of the source. The calls are words filed in the database; no cut-off is given here.

Chain of Tubulin beta chain (Sus scrofa) (P02554 whole entry): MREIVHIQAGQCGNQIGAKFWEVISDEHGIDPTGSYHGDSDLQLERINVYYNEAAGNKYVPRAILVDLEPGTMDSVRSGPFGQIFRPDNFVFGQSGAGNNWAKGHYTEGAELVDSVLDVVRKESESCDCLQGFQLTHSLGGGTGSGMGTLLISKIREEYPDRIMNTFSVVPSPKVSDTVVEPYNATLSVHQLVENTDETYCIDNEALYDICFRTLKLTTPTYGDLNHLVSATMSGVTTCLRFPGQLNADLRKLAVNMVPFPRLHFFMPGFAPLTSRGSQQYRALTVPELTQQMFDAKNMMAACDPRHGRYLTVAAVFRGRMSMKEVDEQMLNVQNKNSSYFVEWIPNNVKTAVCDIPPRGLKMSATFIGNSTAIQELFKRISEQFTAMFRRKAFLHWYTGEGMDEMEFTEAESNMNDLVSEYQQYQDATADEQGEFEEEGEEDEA

Consider `COc1cc2cc(-c3cccc(-c4ccccc4)c3)nc(CN)c2cc1OC`, for which the figures for the 50% inhibitory concentration (IC50) in the data set on HEK293 [1] and in the data set on MDCK were 3000 nM and 7000 nM, respectively. Besides, the MIC90 (as a rule, the lowest concentration that inhibits either 90% of growth or 90% of the strains tested, depending on the study) is 16 µg/mL (≈ 43.2 µM) with Staphylococcus aureus [2], greater than 64 µg/mL in the data set with Enterococcus faecalis [3], 8 µg/mL (≈ 21.6 µM) in the data set on Staphylococcus aureus [4] and greater than 64 µg/mL in the data set with Enterococcus faecalis [5].
Take `COc1cc2cc(-c3cccc(-c4ccc(C(C)(C)C)cc4)c3)[n+](C)c(C)c2cc1OC.[I-]`: the outcome in data set [6] and in data set [9] was Active. The residual activity (in general, the share of the control activity or signal that is left under treatment) in data set [7] is 14.9%. Further, the Kd – broadly, the free concentration of one partner at which half of the binding sites on the other are occupied at equilibrium, for simple one-to-one binding – in data set [8] came out at 5400 nM. Also, the MIC90 was 8 µg/mL in the data set on Staphylococcus aureus [2], 8 µg/mL in the data set on Enterococcus faecalis [3], 1 µg/mL in the data set on Staphylococcus aureus [4] and 8 µg/mL in the data set on Enterococcus faecalis [5]. Further, the outcome in data set [10] was inactive. The Activity result in data set [11] was “Dose-dependent effect”.
Turning to `COc1cc2cc(-c3cccc(C(C)(C)C)c3)nc(CN=C(N)N)c2cc1OC`, the result in data set [6] was Active. In addition, the residual activity in data set [7] is 60.4%. Further, the MIC90 in the data set with Staphylococcus aureus [2] was found to be 8 µg/mL (≈ 20.4 µM); in the data set with Enterococcus faecalis [3], 16 µg/mL (≈ 40.8 µM); with Staphylococcus aureus [4], 4 µg/mL (≈ 10.2 µM); in the data set with Enterococcus faecalis [5] it was 16 µg/mL (≈ 40.8 µM). In [10], the outcome was inactive. Moreover, the Activity result was “Non-toxic” with HEK293 [12] and “Dose-dependent effect” in [11].
Turning to `CC(=O)O[C@H]1C(=O)[C@@]2(C)[C@H]([C@H](OC(=O)c3ccccc3)[C@]3(O)C[C@H](OC(=O)[C@H](O)[C@@H](NC(=O)c4ccccc4)c4ccccc4)C(C)=C1C3(C)C)[C@]1(OC(C)=O)CO[C@@H]1C[C@@H]2O`, the outcome in data set [13] was Active.
For `COc1cc2cc(-c3cccc(-c4ccccc4)c3)nc(CCN=C(N)N)c2cc1OC`, the result in data set [6] and in data set [14] was Active. Moreover, the residual activity in data set [7] was determined as 56%. The MIC90 was 2 µg/mL (≈ 4.69 µM) in the data set with Staphylococcus aureus [2], 8 µg/mL (≈ 18.8 µM) in the data set on Enterococcus faecalis [3], 2 µg/mL (≈ 4.69 µM) with Staphylococcus aureus [4] and 8 µg/mL (≈ 18.8 µM) in the data set on Enterococcus faecalis [5]. Besides, the Activity result was “Non-toxic” in the data set with HEK293 [12] and “Dose-dependent effect” in [11].
For the compound `COC(=O)Nc1nc2cc(C(=O)c3cccs3)ccc2[nH]1`, in data set [15], the inhibition result was “Active”.
On to `COc1cc2cc(-c3cccc(-c4ccccc4)c3)nc(N=C(N)N)c2cc1OC`, for which the 50% inhibitory concentration (IC50) in the data set with HEK293 [1] and with MDCK was 2200 nM throughout. The MIC90 with Staphylococcus aureus [2] was found to be 4 µg/mL (≈ 10 µM); with Enterococcus faecalis [3] it was 8 µg/mL (≈ 20.1 µM); in the data set with Staphylococcus aureus [4], 8 µg/mL (≈ 20.1 µM); with Enterococcus faecalis [5], 8 µg/mL (≈ 20.1 µM).
With `COc1cc2cc(-c3cccc(C(C)(C)C)c3)nc(CCN=C(N)N)c2cc1OC`, the outcome in data set [6] and in data set [9] was Active. In [7], the residual activity was found to be 66.5%. In addition, the MIC90 was 4 µg/mL (≈ 9.84 µM) in the data set on Staphylococcus aureus [2], 16 µg/mL (≈ 39.4 µM) in the data set with Enterococcus faecalis [3], 4 µg/mL (≈ 9.84 µM) in the data set on Staphylococcus aureus [4] and 16 µg/mL (≈ 39.4 µM) in the data set on Enterococcus faecalis [5]. Besides, the values for the Activity entry (in the data set on HEK293 [12]; in data set [11]) were “Non-toxic” and “Dose-dependent effect”, respectively.
On to `COc1cc2cc(-c3cccc(-c4ccc(-c5ccccc5)cc4)c3)[n+](C)c(C)c2cc1OC.[I-]`, for which the outcome in data set [6] was Active. Moreover, the residual activity in data set [7] worked out at 30.2%. For the same compound, the Kd in data set [8] turned out to be 2000 nM. Moreover, the MIC90 with Staphylococcus aureus [2] stood at 2 µg/mL; in the data set with Enterococcus faecalis [3], 8 µg/mL; with Staphylococcus aureus [4] it was 1 µg/mL; with Enterococcus faecalis [5], 4 µg/mL. Moreover, the Activity entry in data set [11] was “Dose-dependent effect”.
For the compound `COc1cc2cc(-c3cccc(C(C)(C)C)c3)nc(C/N=C(/C)N)c2cc1OC`, the outcome in data set [6] and in [14] was Active. Moreover, in [7], the residual activity is 64.8%. Moreover, the MIC90 came out at 8 µg/mL (≈ 20.4 µM) in the data set with Staphylococcus aureus [2], 16 µg/mL (≈ 40.9 µM) in the data set on Enterococcus faecalis [3], 8 µg/mL (≈ 20.4 µM) in the data set with Staphylococcus aureus [4] and 16 µg/mL (≈ 40.9 µM) in the data set with Enterococcus faecalis [5]. Moreover, the Activity result in data set [11] is “Dose-dependent effect”.
Consider `COc1cc2cc(-c3cccc(C(C)(C)C)c3)nc(CCN)c2cc1OC`, for which the outcome in data set [6] and in data set [9] was Active. Further, the IC50 in the data set on HEK293 [1] and with MDCK was 2200 nM throughout. For the same compound, the residual activity in data set [7] came out at 59.7%. For the same compound, the MIC90 in the data set on Staphylococcus aureus [2], with Enterococcus faecalis [3], in the data set on Staphylococcus aureus [4] and in the data set on Enterococcus faecalis [5] was 16 µg/mL (≈ 43.9 µM) throughout. In addition, the Activity entry in data set [11] was “Dose-dependent effect”.
